PP1 counter – PP1-alpha (human) inhibition in PP5 counter-screen; P62136; purified PP1alpha, OMFP fluorescence; inhibition, % at 6.7 µM; hit rate 0.9% among 320,000;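 active means inhibition above the mean inhibition of all tested compounds plus 3 SD, computed separately for each screening campaign, cut at about 15% in these data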
CTSL1 counter – counter-screen for PFM18AAP inhibitors: inhibitors of F. hepatica cathepsin L1; recombinant F. hepatica cathepsin L1, Z-Leu-Arg-MCA fluorescence; inhibition, % at 5.96 µM; hit rate 0.49% among 300,000; AID 1906;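 active means inhibition above the mean of all tested compounds plus 3 SD, set per screening campaign, cut at about 17% in these data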;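 further: 0% = plate median of test compound wells and 100% = 1 µM Z-Phe-Ala-diazomethylketone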
core dimer inh – HCV core protein dimerization inhibition; hit rate 0.33% among 300,000; inhibition, % at 5 µM; TR-FRET GST/Flag-core106 dimerization, 1536-well; AID 1899;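 active means inhibition above the mean of all tested compounds plus 3 SD, set per screening campaign, cut at about 45% in these data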
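Material: Tagged HCV core106 pair (GST and Flag) | Amount: GST-core106 13.5 nM, Flag-core106 17 nM | Medium: KF-containing HEPES buffer, pH 7.45, DTT, CHAPS, BSA | Reagent: Eu donor and XL665 acceptor anti-tag antibodies | Schedule: 4 h at 22.5 °C | Technique: Time-resolved FRET, ex 340 nm, em 617 and 671 nm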
PP5 inh – inhibitors of human protein phosphatase 5 (PP5); P53041; purified PP5c, OMFP substrate fluorescence; inhibition, % at 6.7 µM; hit rate 0.18% among 320,000;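 active means inhibition above the campaign's mean inhibition across all tested compounds plus 3 SD, cut at about 9.5% in these data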;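 further: 0% = DMSO only and 100% = 100 µM cantharidin control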
Target sequence (P53041 whole entry, looked up): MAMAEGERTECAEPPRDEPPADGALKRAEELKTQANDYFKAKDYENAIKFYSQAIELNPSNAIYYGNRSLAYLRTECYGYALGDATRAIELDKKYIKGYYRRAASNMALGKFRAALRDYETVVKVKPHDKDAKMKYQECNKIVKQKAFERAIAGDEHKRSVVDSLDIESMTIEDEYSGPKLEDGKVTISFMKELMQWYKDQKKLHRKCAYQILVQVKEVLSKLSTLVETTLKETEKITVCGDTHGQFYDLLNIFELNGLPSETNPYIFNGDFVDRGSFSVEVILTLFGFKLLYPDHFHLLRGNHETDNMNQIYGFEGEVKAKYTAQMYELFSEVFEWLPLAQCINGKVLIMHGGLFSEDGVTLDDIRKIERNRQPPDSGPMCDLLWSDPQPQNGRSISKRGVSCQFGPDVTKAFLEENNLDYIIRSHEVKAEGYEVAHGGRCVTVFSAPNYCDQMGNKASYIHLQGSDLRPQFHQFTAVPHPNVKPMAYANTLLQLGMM
NadD block – inhibitors of Staphylococcus aureus NadD. purified NadD enzyme, colorimetric absorbance read-out. hit rate 0.78% among 360,000. inhibition, % at 20 µM; in the data active means inhibition above about 26%
Myeloid diff 2 – promotes myeloid progenitor differentiation. hit rate 1% among 360,000. ER-HoxA9 myeloid progenitors, lysozyme-GFP differentiation, flow cytometry. calls only at 10 µM;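 active means normalized GFP-positive differentiation at or above the plate's own cutoff, the solvent-only control mean plus 3 SD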;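 further: cells exposed to compound for four days before flow analysis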
The depositor's hits bear a star; i = inactive; nt = no result shown; + = active, no number; ! = not active in a repeat. Compounds with a hit are over-represented: about 3.1% of the library has one in this group of screens.

SMILES | PP1 counter | CTSL1 counter | core dimer inh | PP5 inh | NadD block | Myeloid diff 2
CCN1/C(=C/C=C/c2oc3ccc4ccccc4c3[n+]2CC)Oc2ccc3ccccc3c21 | 48.9* | 0.3 | 34.7 | -0.7 | nt | nt
Cc1ccc(S(=O)(=O)CCC(=O)OCC(=O)N(Cc2ccccc2)C(C)C)cc1 | -4.5 | -82.6 | 1.3 | 2.0 | -2.1 | i
CCc1ccc2nc(N3CCN(C(=O)C(C)(C)C)CC3)sc2c1 | -1.3 | -0.8 | -0.4 | -1.4 | -9.6 | +
NNC(=O)c1sc(-c2ccc(Cl)cc2)cc1N | 4.7 | -0.8 | -0.9 | 1.6 | 17.5 | +
O=C(O)CN(CC(=O)O)CC(=O)O | nt | nt | nt | nt | -2.5 | +
COc1ccccc1Nc1nc(-c2sc(NC(=O)c3ccco3)nc2C)cs1 | 3.8 | -1.3 | -1.6 | 4.0 | 10.1 | i
CCNC(=S)NNC(=O)CCc1nc2cc(Cl)ccc2n(Cc2ccccc2)c1=O | 4.3 | 5.0 | 2.2 | 3.3 | -2.6 | +
CCC(C)Nc1nc(OCC(F)(F)F)nc(OCC(F)(F)F)n1 (stereo not given) | -2.7 | -1.6 | -6.2 | -0.1 | -1.8 | i
Cc1ccc(C)c(S(=O)(=O)N2CCN(C(=O)CCCc3c[nH]c4ccccc34)CC2)c1 | 3.2 | 4.2 | 2.1 | 7.9 | -5.2 | i
N#Cc1nc(-c2cccs2)oc1NCc1ccccc1 | -3.6 | 0.4 | 3.1 | 0.3 | -6.0 | i
COc1ccc(C2CCc3cc(OC)c(OC)cc3C2NC=O)cc1OC (stereo not given) | nt | nt | nt | nt | -1.1 | i
CCOC(=O)CC1=C(C(=O)OCC)C(c2ccc(C)o2)C(C#N)=C(N)O1 (stereo not given) | -1.1 | -2.1 | 4.8 | 2.4 | 0.4 | i
Cc1ccccc1Sc1ccc(N)cn1 | 2.1 | -3.5 | 4.9 | 0.3 | -1.6 | +
Cn1c(Cn2nnc3ccccc32)nnc1SCC(=O)N1c2ccccc2Sc2ccccc21 | 1.7 | 16.8* | -19.2 | 4.6 | 3.0 | i
CC1=C(C(=O)OC(C)C)C(c2cncc(-c3ccc(F)cc3)c2)C(C#N)=C(N)O1 (stereo not given) | 2.4 | 18.5* | 12.3 | 1.4 | 7.2 | i
C=C(C)C(=O)Nc1cccc(C2=NOC3(C2)C[C@@H](C(N)=O)N(C(=O)[C@H]2CCC(=O)N2)C3)c1 (stereo not given in full) | 4.3 | 1.5 | 81.1* | -1.4 | -8.9 | i
O=C(N=Nc1c(O)[nH]c2ccc(Br)cc12)c1cc(-c2cccs2)nc2ccccc12 | nt | nt | nt | nt | 44.0* | i
CC[C@@H]1C(c2ccc(F)cc2)=NN(c2ccccc2)[C@H]1C(=O)N1CCOC1=O | nt | nt | nt | nt | -4.9 | i
O=C1/C(=C\c2ccc(Br)o2)SC(=Nc2ccccc2)N1c1ccccc1 | 11.2 | 0.2 | 59.4* | 1.7 | 10.8 | +
Cc1ccc(-c2nc3c(Cl)cc(Cl)cc3c(=O)n2O)cc1 | 16.9* | 1.5 | 2.0 | 1.1 | 10.6 | i
O=C1c2cccc3c(N4CCCCC4)ccc(c23)C(=O)N1c1ccccc1O | -3.3 | -3.7 | 1.8 | -1.9 | 5.3 | +
CNC(=O)c1[nH]cnc1C(=O)Nc1ccc(Cl)cc1 | -2.9 | 0.7 | -5.6 | 2.0 | -2.8 | i
O=C(O)c1ccc(CSc2nc(-c3ccc(Cl)cc3)cc(C(F)(F)F)n2)cc1 | 16.9* | 3.8 | 9.6 | 4.4 | 1.2 | nt
Cc1ccc2c(c1)S/C(=C/c1ccc[n+](C)c1)N2CCO | -4.6 | -1.6 | -2.3 | 2.8 | 9.0 | +
CCOCCCNc1ccc(N2C(=O)CCCC2=O)cc1[N+](=O)[O-] | 0.4 | -0.2 | -0.6 | -0.6 | -0.2 | i
SMILES | PP1 counter | CTSL1 counter | core dimer inh | PP5 inh | NadD block | Myeloid diff 2
CC(C)(C)c1cc(NC(=O)CCl)n(-c2ccccc2)n1 | 0.5 | 56.6* | 0.3 | 0.4 | -0.4 | i
CCc1ccc(OCc2cccc(C(=O)N/N=C\c3cnn(C)c3C)c2)cc1 | nt | nt | nt | nt | -5.5 | +
O=C(NCc1ccccc1OC(F)(F)F)C1CCC(=O)N(CCCN2CCOCC2)C1 (stereo not given) | nt | nt | nt | nt | -2.8 | i
CCN(CC)c1ccc(NC(=O)CSC(=O)c2ccccc2)cc1 | nt | nt | nt | nt | -2.7 | +
CCOc1c(Br)cc(C2CC(=O)Nc3cc(OC)c(OC)cc32)cc1OC (stereo not given) | 3.7 | 0.3 | -10.1 | 4.5 | -5.7 | i
COc1ccc(/C=c2\s/c(=C/C(=O)c3ccc(C)cc3)[nH]c2=O)c(OC)c1 | 2.6 | 1.6 | 15.8 | 1.8 | 28.3 | +
CCOP(=O)(OCC)C(NC(=O)NS(=O)(=O)c1ccc(C)cc1)c1ccccc1 (stereo not given) | -2.0 | 0.0 | 4.9 | -0.5 | -6.6 | i
COC(=O)C(C(=O)OC)c1ncccc1NS(=O)(=O)c1ccc(C)cc1 | nt | nt | nt | nt | nt | i
O=C1Nc2ccccc2C1=Nc1cccc([N+](=O)[O-])c1 | -1.3 | -1.7 | -0.5 | 0.0 | -4.0 | i
CCOC(=O)Cc1csc(NC(=O)c2ccc(C)cc2)n1 | -3.5 | 1.1 | 0.9 | -1.4 | -5.6 | i
O=C(NCc1ccco1)c1cccc(-c2ccc3nccn3c2)c1 | nt | nt | nt | nt | 4.4 | i
Cc1noc(C)c1S(=O)(=O)Nc1ccc(C(C)C)cc1 | 6.5 | 0.2 | 2.5 | 1.4 | -9.5 | i
Cn1c(O)c(N=NC(=O)c2cc(-c3cccs3)nc3ccccc23)c2ccccc21 | 2.6 | 1.6 | 34.0 | 2.8 | 45.3* | i
COc1cccc(/C=N/Nc2cc(Cl)nc(C)n2)c1O | 4.6 | -1.3 | -21.3 | 5.0 | -1.3 | i
Cc1ccc(C)c(S(=O)(=O)NCc2ccc(C(=O)N3CCN(C)CC3)cc2)c1 | -10.3 | -1.2 | 0.3 | 0.8 | 1.1 | i
O=C(NCc1ccc(C(F)(F)F)cc1)C12CN(Cc3ccccc3)CC1C(c1cccc([N+](=O)[O-])c1)=NO2 (stereo not given) | 10.0 | -0.6 | 18.0 | 6.8 | 17.9 | i
CC[C@@H]1C(c2ccccc2)=NN(c2ccccc2)[C@H]1C(=O)N1CCOC1=O | nt | nt | nt | nt | 1.2 | +
Cc1ccc(OCC(=O)Nc2ccc(N3CCN(C(=O)c4ccco4)CC3)cc2)cc1C | 8.3 | 5.9 | 1.2 | 2.0 | 1.9 | +
CC(=O)N1c2ccc(S(=O)(=O)NCC3CCC(C(=O)N4CCC(C)CC4)CC3)cc2CC1C (stereo not given) | -2.2 | 1.4 | 2.2 | 0.1 | 2.1 | i
CCN(CC)C(=O)[C@H]1C[C@H](CC(=O)NCc2ccc(OC)c(OC)c2)C(=O)N2CCc3c([nH]c4cc(-c5ccco5)ccc34)[C@]12C | nt | nt | nt | nt | 5.2 | i
Oc1oc(-c2ccccc2Br)nc1C=Nc1ccc(Br)cn1 | 2.1 | 62.6* | -3.0 | 1.4 | 4.6 | i
Cn1c(=O)c2c(ncn2CC(=O)OCC(=O)c2ccc(OC(F)F)cc2OC(F)F)n(C)c1=O | nt | nt | nt | nt | 1.3 | i
Fc1cccc(Oc2nc3ccccc3n3cccc23)c1 | 0.3 | 64.8* | -1.1 | 0.3 | -5.7 | i
CS(=O)(=O)/C(C#N)=C\c1cnc(S(=O)(=O)c2ccccc2)s1 | -2.2 | -2.6 | 6.8 | -0.5 | nt | nt
